Blank lines part the entries; values can stand above or below the compound they belong to.
Key:
A549 = assay: Concentration required to inhibit tumor growth in A549, human lung carcinoma (NSCLC) cell line; assay type: functional, cell-based
In short: (§1)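 Cells grown in RPMI 1640 with 5% fetal calf serum, 5% NuSerum IV and 20 mM HEPES, seeded and allowed to adhere overnight. Compound dissolved in RPMI-1640 plus HEPES and tested over a 5 log range (10 concentrations) for 72 h. Read-out by sulforhodamine B assay. Median-effect dose derived by nonlinear regression of the concentration-effect curve.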

HT-29 = assay: Concentration required to inhibit tumor growth in HT29, human colon adenocarcinoma cell line; assay type: functional, cell-based; details: Homo sapiens, HT-29; in short: as §1
[1] = Concentration required to inhibit tumor growth in […], human breast adenocarcinoma cell line; assay type: functional; in short: as §1
[2] = Concentration required to inhibit tumor growth in PSN-1, human pancreatic carcinoma cell line; assay type: functional
In short: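 PSN-1 pancreatic carcinoma cells exposed to compound dissolved in RPMI-1640 plus HEPES at its maximum soluble concentration for 72 h. Read-out by sulforhodamine B colorimetric assay.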

L1210 (Mus musculus) = assay: Concentration required to inhibit tumor growth in L1210, murine lymphocytic leukemia cell line
[3] = Percent increase in life span of dying mice tested in vivo at 47 mg/kg against ip implanted LOX amelanotic melanoma in mice (60-day survivors); assay type: functional; details: Mus musculus, 1440 h, route intraperitoneal
In short: (§2)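 Female CD2F1 mice implanted ip with ascitic fluid carrying ca. 1.7×10^6 LOX amelanotic melanoma cells. Drug given ip on days 1, 5 and 9, starting 24 h after implant, dosed by exact body weight; solutions or suspensions made fresh daily. %ILS is from the median day of death of dying mice versus controls, excluding 60-day survivors.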

[4] = Percent increase in life span of dying mice tested in vivo at 94 mg/kg against ip implanted LOX amelanotic melanoma in mice (60-day survivors); assay type: functional; details: Mus musculus, 1440 h, route intraperitoneal
In short: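 Nude CD2F1 female mice were implanted ip with ascitic fluid containing ca. 1.7×10^6 LOX amelanotic melanoma cells. Drug was given ip on days 1, 5 and 9, starting 24 h after implantation, and dosed by exact body weight. Solutions or suspensions were made fresh daily in saline plus Tween 80. %ILS was calculated from the median day of death of dying mice versus controls, excluding 60-day survivors.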

[5] = Change in tumor cell population in ip implanted LOX amelanotic melanoma in mice after administration of compound at 94 mg/kg; assay type: functional, Mus musculus; details: route intraperitoneal
In short: (§3)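 Female CD2F1 mice were implanted ip with ascitic fluid holding ca. 1.7×10^6 LOX cells. Dosing was ip on days 1, 5 and 9, starting 24 h after implantation, by exact body weight, as a solution or suspension in saline plus Tween 80, freshly prepared daily. KE is the net log change in viable tumor cells from start to end of treatment. Bracketed KE assumes Poisson survival, with 60-day survivors tumor-free.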

[6] = Change in tumor cell population in ip implanted LOX amelanotic melanoma in mice after administration of compound at 188 mg/kg; assay type: functional, Mus musculus; details: route intraperitoneal; in short: as §3
[7] = Change in tumor cell population in ip implanted LOX amelanotic melanoma in mice after administration of compound at 23.5 mg/kg; assay type: functional, Mus musculus; details: route intraperitoneal; in short: as §3
[8] = Change in tumor cell population in ip implanted LOX amelanotic melanoma in mice after administration of compound at 47 mg/kg; assay type: functional, Mus musculus; details: route intraperitoneal; in short: as §3
[9] = Percent increase in life span of dying mice tested in vivo at 23.5 mg/kg against ip implanted LOX amelanotic melanoma in mice (60-day survivors); assay type: functional; details: Mus musculus, 1440 h, route intraperitoneal; in short: as §2
[10] = Percent increase in life span of dying mice tested in vivo at 188 mg/kg against ip implanted LOX amelanotic melanoma in mice (60-day survivors); assay type: functional; details: Mus musculus, 1440 h, route intraperitoneal; in short: as §2
P388 [11] = assay: Change in tumor cell population in ip implanted P388 Leukemia in mice after administration of compound at 23.5 mg/kg; assay type: functional, Mus musculus; details: route intraperitoneal
In short: (§4)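 Female Portage-CD2F1 mice were inoculated ip with ascitic fluid holding ca. 5.2×10^6 P388 cells. Dosing was ip on days 1-5, starting 24 h after inoculation, by average body weight, as a solution or suspension in saline plus Tween 80. KE is the net log change in viable tumor cell population from start to end of the treatment period.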

P388 [12] = assay: Change in tumor cell population in ip implanted P388 Leukemia in mice after administration of compound at 47 mg/kg; assay type: functional, Mus musculus; details: route intraperitoneal
In short: (§5)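 P388 leukemia: ascitic fluid with ca. 5.2×10^6 cells inoculated ip into Portage-CD₂F₁ female mice. Drug given ip on days 1-5, starting 24 h after inoculation, dosed by average body weight. Vehicle was saline plus Tween 80, as a solution or suspension. KE = net log change in viable tumor cells from start to end of treatment.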

P388 [13] = assay: Change in tumor cell population in ip implanted P388 Leukemia in mice after administration of compound at 94 mg/kg; assay type: functional, Mus musculus; details: route intraperitoneal; in short: as §5
P388 [14] = assay: Percent increase in life span of dying mice tested in vivo at 23.5 mg/kg against ip implanted P388 Leukemia in mice; assay type: functional; details: Mus musculus, route intraperitoneal
In short: (§6)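 Portage-CD2F1 female mice inoculated ip with ascitic fluid carrying ca. 5.2×10^6 P388 leukemia cells. Drug given ip daily on days 1-5, starting 24 h after inoculation, dosed by average body weight. %ILS is from the median day of death of dying mice versus controls.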

P388 [15] = assay: Percent increase in life span of dying mice tested in vivo at 47 mg/kg against ip implanted P388 Leukemia in mice; assay type: functional; details: Mus musculus, route intraperitoneal; in short: as §6
P388 [16] = assay: Percent increase in life span of dying mice tested in vivo at 94 mg/kg against ip implanted P388 Leukemia in mice; assay type: functional; details: Mus musculus, route intraperitoneal
In short: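 Portage-CD2F1 female mice were inoculated ip with ascitic fluid containing ca. 5.2×10^6 P388 leukemia cells. Drug was given ip daily on days 1-5, starting 24 h after inoculation, and dosed by average body weight. %ILS was calculated from the median day of death of dying mice versus controls.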

P388 [17] = assay: Change in tumor cell population in ip implanted P388 Leukemia in mice after administration of compound at 11.8 mg/kg; assay type: functional, Mus musculus; details: route intraperitoneal; in short: as §4
P388 [18] = assay: Percent increase in life span of dying mice tested in vivo at 11.8 mg/kg against ip implanted P388 Leukemia in mice; assay type: functional; details: Mus musculus, route intraperitoneal; in short: as §6

- IC50 (A549): > 100 µM
- IC50 (HT-29): > 100 µM
- IC50 (L1210 (Mus musculus)): > 100 µM
Compound: CNC(=O)OCc1nc(Sc2ccccc2)n(C)c1COC(=O)NC
- IC50 [1]: > 100 µM
- IC50 [2]: > 100 µM

- IC50 (A549): 190 µM
- IC50 (HT-29): 108 µM
- IC50 (L1210 (Mus musculus)): 11 µM
Compound: CNC(=O)OCc1nc2n(c1COC(=O)NC)CCS2
- IC50 [1]: 147 µM
- IC50 [2]: 118 µM

- IC50 (A549): > 1000 µM
- IC50 (HT-29): > 1000 µM
- IC50 (L1210 (Mus musculus)): > 100 µM
Compound: CNC(=O)OCc1nc2n(c1COC(=O)NC)CCCS2
- IC50 [1]: > 1000 µM
- IC50 [2]: > 650 µM

Compound: CNC(=O)OCc1nc(SC(C)C)n(C)c1COC(=O)NC
- ILS at 47 mg/kg [3]: 24%
- ILS at 94 mg/kg [4]: 28%
- KE [5]: 0.6
- KE [6]: -0.2
- KE [7]: 1.3
- KE [8]: 0.7
- ILS at 23.5 mg/kg [9]: 13%
- ILS at 188 mg/kg [10]: 45%
- KE (P388 [11]): 1
- KE (P388 [12]): 0.9
- KE (P388 [13]): -1.5
- ILS at 23.5 mg/kg (P388 [14]): 25%
- ILS at 47 mg/kg (P388 [15]): 27%
- ILS at 94 mg/kg (P388 [16]): 59%
- KE (P388 [17]): 0.6
- ILS at 11.8 mg/kg (P388 [18]): 31%

Reference: ChEMBL document CHEMBL1126902, “Synthesis, chemical reactivity, and antitumor evaluation of congeners of carmethizole hydrochloride, an experimental "acylated vinylogous carbinolamine" tumor inhibitor” (J Med Chem, 1993)
